CHOP inh = CHOP inhibition in unfolded protein response; 3.8% of 220,000 active; inhibition, % at 10 µM; CHO-K1 CHOP-promoter luciferase, tunicamycin-induced, 15-18 h;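 active means compounds that reduced the stress-induced luciferase reporter signal by more than about 70% of percent inhibition, limit read from the data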
aDG glyco up = alpha-DG glycosylation activation | Pro5-aDG cells, alpha-DG glycosylation AlphaScreen (IIH6); 0% Pro5, 100% B10-LARGE cell signal | activation, % at 10 µM | 0.22% of 360,000 active;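 active means activation of at least 8% versus controls, or a plate z-score of at least 8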;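 further: Pro5 are CHO cells carrying HIG-tagged alpha-DG that lacks glycosylation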
UPR CHOP act = activators of apoptotic arm of unfolded protein response (CHOP). activation, % at 10 µM. AID 449763. 0.34% of 330,000 active. CHO-CHOP luciferase reporter, UPR activation, luminescence; percent of tunicamycin response over DMSO baseline;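 active means at 10 µM dose, activation of 40% or more, normalized to positive control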
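Test system: CHO CHOP reporter cells. Input: 500 CHO-CHOP cells per well. Medium: F12 with 10% FBS. Technique: luciferase luminescence. Measure: percent activation relative to tunicamycin control. Dosing: 10 µM compound, 0.5% DMSO. Timing: 16-18 h cell attachment, then 6 h compound exposure, 37 °C.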
MPTP block = blocks calcium-induced mitochondrial swelling. isolated mouse mitochondria, Ca2+ swelling absorbance, 30 min. inhibition, % at 10 µM. 1.4% of 360,000 active;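 active means inhibition of 50% or more, scaled per plate between neutral and stimulator controls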
XBP1 UPR activ = adaptive UPR (XBP1) activation. AID 463104. activation, % at 20 µM. CHO-XBP1 luciferase reporter, IRE1-XBP1 UPR activation, luminescence; percent of tunicamycin response, DMSO as zero. 0.33% of 330,000 active;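 active means versus positive control, 20 µM dose yields 30% or more activation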
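incubation = overnight seeding at 37 °C, 6 h compound treatment at 37 °C | assay system = CHO-XBP1 cells stably carrying IRE1-XBP1-driven luciferase reporter | input = 1000 cells per well | detection = luciferase luminescence | dosing = single point, 20 µM final compound, 1% DMSO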
GRIN3A LBD mod = modulates the human NR3A ligand-binding domain; NR3A LBD differential scanning fluorimetry, Tm shift; 0% = protein alone, 100% = glycine-bound protein; 2.5% of 340,000 active; Tm shift relative to glycine control, % at 25 µM;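 active means melting temperature shift of at least 10% of the positive control shift, at one fixed dose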
CHOP inh conf = confirmation of CHOP induction inhibitors. shares compounds with CHOP inh. CHO-CHOP promoter luciferase reporter, tunicamycin-induced, luminescence. inhibition, % at 10 µM. 45% of 2,100 active. AID 504437;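 active means mean of three repeat readings of reporter signal inhibition above a set limit, cut at about 70% in these data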
Large screens that a line does not name were inactive (follow-up assays come after a bar, where shown). Rows were chosen to be rich in hits. Some 5.6% of all compounds tested hit in one or more screens of this group.

CC(C)NC(=O)c1ccccc1NC(=O)/C=C/c1cccc([N+](=O)[O-])c1	CHOP inh 107 | CHOP inh conf 111
Oc1ccc(/C=N/N2CCN(C3c4ccccc4-c4ccccc43)CC2)c(O)c1	CHOP inh 100.1, GRIN3A LBD mod 11.0 | CHOP inh conf 112.3
CC(C)c1ccc(C2C3CSCC=C3C(C#N)=C(N)C2(C#N)C#N)cc1 (stereo not given)	CHOP inh 106 (no result: aDG glyco up, MPTP block, GRIN3A LBD mod) | CHOP inh conf 122
CCOC(=O)C1=C(COc2ccc(F)cc2Cl)NC(=O)NC1c1cc(C)ccc1C (stereo not given)	none
O=S(=O)(Nc1ccc2c(c1)OCCO2)c1ccc(F)cc1	none
CCOc1ccc(/C=C2\SC(=O)N(c3ccc(O)cc3)C2=O)cc1OC	CHOP inh 105 (no result: aDG glyco up, MPTP block) | CHOP inh conf inactive
COc1ccc(CCNC(=O)c2cc3c(=O)n4ccccc4nc3n(CCCN3CCOCC3)c2=N)cc1OC	none (no result: CHOP inh)
CNC(=O)c1nnsc1S(=O)(=O)c1ccc(Cl)cc1	CHOP inh 107 | CHOP inh conf 114
O=C(CSc1nnnn1-c1ccc(Cl)cc1)NC(=O)Nc1ccc2c(c1)OCCO2	CHOP inh 99.8 | CHOP inh conf inactive
O=C(CSc1nc(-c2ccccc2)c(-c2ccccc2)[nH]1)Nc1ccc2c(c1)OCO2	CHOP inh 102.3, GRIN3A LBD mod 13.1 | CHOP inh conf inactive
Cc1cc(Oc2cc(N)cc([N+](=O)[O-])c2)ccc1Cl	CHOP inh 101.7 | CHOP inh conf inactive
CCCN1C=CC(=C2C(=O)c3ccccc3C2=O)C=C1	CHOP inh 103.2 | CHOP inh conf 125.5
Cn1c(=O)c2ncn(CC(=O)Nc3nc(-c4ccc(Cl)cc4)cs3)c2n(C)c1=O	CHOP inh 99.6 | CHOP inh conf inactive
Cc1ccc(C(=O)N(C)CC(=O)Nc2ccc(N3CCOCC3)cc2)s1	none (no result: CHOP inh)
CC(C)[C@H](NS(=O)(=O)c1ccccc1F)C(=O)OCC(=O)Nc1cccc(S(N)(=O)=O)c1	none (no result: CHOP inh)
O=S(=O)(Nc1cccc(S(=O)(=O)N2CCOCC2)c1)c1ccc(Cl)s1	none
CC1C/C(=C/c2ccncc2)C(=O)/C(=C/c2ccncc2)C1 (stereo not given)	CHOP inh 99.3 | CHOP inh conf inactive
O=C(O)Cn1c2ccccc2c2n[nH]c(=S)nc21	none (no result: CHOP inh)
O=C1NC[C@@H](CCCCN2C[C@H](Cc3ccc(O)cc3)N(CC3CCCCC3)C(=O)C2=O)N(CC2CCCCC2)C1=O	none (no result: CHOP inh, UPR CHOP act, XBP1 UPR activ, GRIN3A LBD mod)
CCOc1cc(S(=O)(=O)Nc2cc(C)cc(C)c2)ccc1Cl	CHOP inh 105.6, GRIN3A LBD mod 11.0 | CHOP inh conf 116.7
O=C(CSc1ncnc2[nH]ncc12)Nc1nc(-c2ccc(F)c(F)c2)cs1	CHOP inh 99, GRIN3A LBD mod 20 | CHOP inh conf 116
COc1ccc(-c2ccc(-c3noc(C(C)C)n3)c(OC)n2)cc1	none
Cn1c(SCC(=O)N/N=C/c2ccc([N+](=O)[O-])s2)nnc1-c1ccccc1	CHOP inh 104.8 | CHOP inh conf inactive
Cc1n[nH]c(C)c1CCc1nc2c3ccccc3nc(SCC(=O)Nc3ccccc3F)n2n1	CHOP inh 98 | CHOP inh conf inactive
Cc1ccc2nc(N(CCCN(C)C)C(=O)c3ccc(S(=O)(=O)N(C)C)cc3)sc2c1	none
Cc1cnc([N+](=O)[O-])n1CCOC(=O)NC(=O)c1ccccc1Cl	none
O=C1NC(=O)C2(C=C(c3ccccc3)C(O)(c3ccccc3)C2)N1 (stereo not given)	none (no result: CHOP inh, UPR CHOP act, XBP1 UPR activ)
CNc1ccc(Br)cc(C(=O)/C=C/c2cccc(Cl)c2Cl)c1=O	CHOP inh 101 (no result: UPR CHOP act, XBP1 UPR activ) | CHOP inh conf inactive
Cc1cc2nc(-c3ccc(SCC(=O)N4CCc5ccccc54)nc3)[nH]c2cc1C	CHOP inh 107.2, GRIN3A LBD mod 25.2 | CHOP inh conf inactive
CCCn1c(=S)[nH]c2cc(C(=O)N3CCc4ccccc4C3)ccc2c1=O	CHOP inh 101.9 | CHOP inh conf inactive
CN(C)CCCN(C(=O)c1ccc(S(=O)(=O)N2CCCC2)cc1)c1nc2c(F)cc(F)cc2s1	none (no result: CHOP inh, GRIN3A LBD mod)
